Results: ChEMBL document CHEMBL1649401, “Synthesis and biophysical evaluation of arylhydrazono-1H-2-indolinones as β-amyloid aggregation inhibitors” (Eur J Med Chem, 2011)
Activity calls are given as the source filed them. The calls are words filed in the database; no cut-off is given here.

Columns and labels:
[1] = Inhibition of amyloid beta (1 to 40) aggregation after 2 hrs by thioflavin T based fluorometric assay
[2] = Solubility of the compound in aqueous buffer; format: physicochemical
[3] = Inhibition of amyloid beta (1 to 40) aggregation assessed as reduction of exponential phase of thioflavin T fluorescence curve at 5 uM after 3 to 4 days
Method in brief: (§1)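 Aβ1-40 (50 μM) incubated alone or with compound in 0.217 M phosphate pH 8.0, 10% ethanol, 37 °C. Aliquots taken at time points over several days and analyzed by ThT fluorescence. Values expressed as percentage of the plateau fluorescence of free aggregation.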

[4] = Inhibition of amyloid beta (1 to 40) aggregation assessed as reduction of exponential phase of thioflavin T fluorescence curve at 25 uM after 3 to 4 days; method in brief: as §1
[5] = Inhibition of amyloid beta (1 to 40) aggregation assessed as reduction of exponential phase of thioflavin T fluorescence curve at 100 uM after 3 to 4 days; method in brief: as §1
[6] = Inhibition of amyloid beta (1 to 40) aggregation assessed as effect on extension of beta-sheet content at 5 uM after 2 days by CD spectroscopy assay
Method in brief: (§2)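 Samples as for TEM: 50 μM Aβ1-40, 0.217 M phosphate pH 8.0, 10% ethanol, 37 °C incubation, aliquots removed over time. Spectra 195–250 nm, 0.1 cm cell, room temperature, 0.1 nm steps, 4 nm bandwidth. Buffer/ethanol (± compound) blank subtracted. Absolute 215 nm ellipticity plotted vs incubation time.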

[7] = Inhibition of amyloid beta (1 to 40) aggregation assessed as effect on extension of beta-sheet content at 5 uM up to 8 days by CD spectroscopy assay; method in brief: as §2
[8] = Inhibition of amyloid beta (1 to 40) aggregation assessed as loss of beta-sheet structure up to 100 uM after up to 8 days by CD spectroscopy assay; method in brief: as §2
[9] = Inhibition of amyloid beta (1 to 40) aggregation assessed as loss of stable random coil arrangement of peptide up to 100 uM after up to 8 days by CD spectroscopy assay; method in brief: as §2
[10] = Inhibition of amyloid beta (1 to 40) aggregation assessed as inhibition of extended fibrils formation at 5 uM after 7 days by transmission electron microscopic analysis
[11] = Inhibition of amyloid beta (1 to 40) aggregation assessed as reduction of autocorrelation function particles size at 5 uM after 3 days by dynamic light-scattering analysis
Method in brief: (§3)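 Dynamic light scattering at a 173° backscatter angle with a 633 nm laser, cell held at 37 °C. z-averaged hydrodynamic diameter obtained by second-order cumulant analysis and the Stokes–Einstein equation.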

[12] = Inhibition of amyloid beta (1 to 40) aggregation assessed as delay in formation of fibrils at 5 uM after 12 hrs by dynamic light-scattering analysis; method in brief: as §3
[13] = Inhibition of amyloid beta (1 to 40) aggregation assessed as formation of long and curly fibrils at 5 uM after 7 days by transmission electron microscopic analysis
[14] = Inhibition of amyloid beta (1 to 40) aggregation at 100 uM after 2 hrs by thioflavin T based fluorometric assay
Method in brief: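 Aβ1-40 (HFIP-treated, lyophilized) at 30 μM in PBS (0.01 M, NaCl 0.1 M, pH 7.4) containing 2% HFIP and 10% DMSO. Incubated with inhibitor in triplicate, 2 h at 25 °C. Sample mixed with 25 μM ThT in 0.025 M phosphate pH 6.0, read at ex 440/em 485 nm. % inhibition = 100 − [(Fi − Fb)/F0]×100. Screen at 100 μM.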

IC50 [1] | inhibition [14] | Structure (SMILES) | other results
11 µM |  | O=C1Nc2cc(O)c(O)cc2/C1=N/Nc1ccccc1Cl | 
1.1 µM |  | O=C1Nc2cc(O)c(O)cc2/C1=N/Nc1cccc(Cl)c1 | solubility [2]: soluble; inhibition [3]: Active; inhibition [4]: Active; inhibition [5]: Active; inhibition [6]: inactive; inhibition [7]: Active; inhibition [8]: Active; inhibition [9]: Active; inhibition [10]: Active; inhibition [11]: inactive; inhibition [12]: Active; inhibition [13]: Active
 | 64% | CC(C)c1ccc(N/N=C2\C(=O)Nc3ccccc32)cc1 | 
17 µM |  | O=C1Nc2cc(O)c(O)cc2/C1=N/Nc1ccc(Cl)cc1 | 
24 µM |  | O=C1Nc2cc(O)c(O)cc2/C1=N/Nc1ccc(O)cc1 | 
 | 29% | O=C1Nc2ccccc2/C1=N/Nc1cccc([N+](=O)[O-])c1 | 
0.4 µM |  | COc1ccc2c(c1)/C(=N/Nc1ccc(C(C)C)cc1)C(=O)N2 | 
17 µM |  | COc1cc2c(cc1OC)/C(=N/Nc1cccc(Cl)c1)C(=O)N2 | 
7.1 µM |  | COc1ccc2c(c1)NC(=O)/C2=N\Nc1ccc(C(C)C)cc1 | 
1.6 µM |  | CC(C)c1ccc(N/N=C2\C(=O)Nc3cc(O)c(O)cc32)cc1 | 
 | 68% | COc1cc2c(cc1OC)/C(=N/Nc1ccccc1Cl)C(=O)N2 | 
 | 63% | O=C1Nc2ccc(Br)cc2/C1=N/Nc1ccc(Cl)cc1 | 
22 µM |  | COc1ccc(N/N=C2\C(=O)Nc3cc(OC)c(OC)cc32)cc1 | 
 | 28% | O=C1Nc2cc(Cl)c(F)cc2/C1=N/Nc1ccc(Cl)cc1 | 
 | 20% | COc1ccc2c(c1)/C(=N/Nc1ccc(OCc3ccccc3)cc1)C(=O)N2 | 
 | 24% | O=C1Nc2ccccc2/C1=N/Nc1ccc(Cl)cc1 | 
 | 39% | O=C1Nc2ccccc2/C1=N/Nc1cccc(Cl)c1 | 
 | 68% | COc1cc2c(cc1OC)/C(=N/Nc1ccccc1)C(=O)N2 | 
 | 56% | COc1ccc2c(c1)/C(=N/Nc1cccc(C(C)(C)C)c1)C(=O)N2 | 
3.7 µM |  | COc1ccc(N/N=C2\C(=O)Nc3ccc(OC)cc32)cc1 | 
 | 12% | O=C1Nc2ccc([N+](=O)[O-])cc2/C1=N/Nc1ccc(Cl)cc1 | 
 | 71% | COc1cc2c(cc1OC)/C(=N/Nc1ccc(Cl)cc1)C(=O)N2 | 

IC50 [1] | inhibition [14] | Structure (SMILES) | other results
 | 61% | Oc1[nH]c2ccccc2c1/N=N/c1ccccc1 | 
4.3 µM |  | O=C1Nc2cc(O)c(O)cc2/C1=N/Nc1ccccc1 | 
 | 0% | O=C1Nc2ccc([N+](=O)[O-])cc2/C1=N/Nc1ccccc1 | 
9.3 µM |  | O=C1Nc2ccccc2/C1=N/Nc1ccc(O)cc1 | 
 | 57% | O=C1Nc2ccccc2/C1=N/Nc1ccc(OC(F)(F)F)cc1 | 
 | 62% | O=C1Nc2ccc(O)cc2/C1=N/Nc1ccccc1 | 
21 µM |  | CC(C)c1ccc(N/N=C2\C(=O)Nc3ccc(O)cc32)cc1 | 
4.4 µM |  | COc1cc2c(cc1OC)/C(=N/Nc1ccc(C(C)C)cc1)C(=O)N2 | 
 | 44% | O=C1Nc2ccccc2/C1=N/Nc1ccccc1Cl | 
15 µM |  | COc1ccc2c(c1)/C(=N/Nc1ccc(C(C)(C)C)cc1)C(=O)N2 | 
 | 52% | O=C1Nc2ccccc2/C1=N/Nc1cccc(F)c1 | 
 | 29% | COc1ccc2c(c1)/C(=N/Nc1ccc(C)cc1)C(=O)N2 | 
22 µM |  | O=C1Nc2cc(O)ccc2/C1=N/Nc1ccccc1 | 
6 µM |  | CC(C)c1ccc(N/N=C2\C(=O)Nc3cc(O)ccc32)cc1 | 
13 µM |  | COc1ccc(N/N=C2\C(=O)Nc3ccccc32)cc1 | 
5.8 µM |  | COc1ccc2c(c1)NC(=O)/C2=N\Nc1ccccc1 | 
 | 61% | O=C1Nc2ccc(O)cc2/C1=N/Nc1ccc(O)cc1 | 
 | 72% | COc1ccc2c(c1)/C(=N/Nc1cccc(Cl)c1)C(=O)N2 | 
18 µM |  | O=C1Nc2ccc(O)cc2/C1=N/Nc1cccc(Cl)c1 | 
 | 44% | COc1ccc2c(c1)/C(=N/Nc1cccc(OCc3ccccc3)c1)C(=O)N2 | 
 | 43% | COc1ccc2c(c1)/C(=N/Nc1ccc(Cl)cc1)C(=O)N2 | 
 | 52% | COc1ccc2[nH]c(O)c(/N=N/c3ccccc3)c2c1 | 
